These results are taken from ChEMBL document CHEMBL1140564, “Macrocyclic ureas as potent and selective Chk1 inhibitors: an improved synthesis, kinome profiling, structure-activity relationships, and preliminary pharmacokinetics” (Bioorg Med Chem Lett, 2007).

pEC50, pIC50: −log10 of the molar value. Active and inactive are the calls of the source. The rule behind the calls is not given here.

The subject of one assay is NCI-H1299. As to the kind of experiment: Inhibition of doxorubicin-induced cell cycle arrest in H1299 cells at G2/M phase by FACS assay. The class given is functional, cell-based. Conditions: Homo sapiens. The method in brief: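 H1299 cells treated with 500 nM doxorubicin to induce G2/M arrest, with or without inhibitor at various concentrations, up to 10 μM. Cells stained with propidium iodide and DNA content analysed by FACS. EC50 for abrogation of the Dox-induced G2/M checkpoint.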
A general note: A flow cytometer gives signals particle by particle.
The pEC50 is the EC50 on a negative log10 scale, so that one unit is a factor of ten. Compound `N#Cc1ncc2nc1OC/C=C\COc1cc(NCCO)c(Cl)cc1NC(=O)N2` showed a pEC50 of 5.89.
`COCCCOc1cc2c(cc1Cl)NC(=O)Nc1cnc(C#N)c(n1)OCCCCO2`: the outcome was inactive.
Regarding `N#Cc1ncc2nc1OC/C=C\COc1cc(OCCCO)c(Cl)cc1NC(=O)N2`, the outcome was inactive.
In turn, `N#Cc1ncc2nc1OCCCCOc1cc(N)c(Cl)cc1NC(=O)N2` showed a pEC50 of over 7.52.
Turning to `N#Cc1ncc2nc1OCCCCOc1cc(P(=O)(O)O)c(Cl)cc1NC(=O)N2`, the outcome was inactive.
As for `N#Cc1ncc2nc1OCCCCOc1cc(OCCO)c(Cl)cc1NC(=O)N2`, the pEC50 was 5.49.
On the same count and under the same terms, in the case of `N#Cc1ncc2nc1OCCCCOc1cc(OCCCN3CCOCC3)c(Cl)cc1NC(=O)N2` it was under 5.00; in that of `N#Cc1ncc2nc1OC/C=C\COc1cc(NC(=O)OCCN3CCOCC3)c(Cl)cc1NC(=O)N2`, under 5.00; in that of `CCN(CC)c1cc2c(cc1Cl)NC(=O)Nc1cnc(C#N)c(n1)OCCCCO2`, under 5.00.
Take `N#Cc1ncc2nc1OCCCCOc1cc(OCCCO)c(Cl)cc1NC(=O)N2`: the negative logarithm of the EC50 (pEC50) is 5.60.
`CN(C)c1cc2c(cc1Cl)NC(=O)Nc1cnc(C#N)c(n1)OC/C=C\CO2` gave a pEC50 of 5.77.
For the compound `CNc1cc2c(cc1Cl)NC(=O)Nc1cnc(C#N)c(n1)OCCCCO2`, the pEC50 was under 5.00.
Turning to `N#Cc1ncc2nc1OC/C=C\COc1cc(N3CCOC3=O)c(Cl)cc1NC(=O)N2`, the result was inactive.
Consider `N#Cc1ncc2nc1OC/C=C\COc1cc(N(CCO)CCO)c(Cl)cc1NC(=O)N2`, for which the outcome was inactive.
Compound `N#Cc1ncc2nc1OC/C=C\COc1cc(O)c(Cl)cc1NC(=O)N2` had a pEC50 of 6.15.
With `N#Cc1ncc2nc1OC/C=C\COc1cc(NC(=O)c3ccncc3)c(Cl)cc1NC(=O)N2`, the pEC50 is under 5.00.
With `N#Cc1ncc2nc1OCCCCOc1cc(NC(=O)c3ccnc(Cl)c3)c(Cl)cc1NC(=O)N2`, the outcome was inactive.

Tested on in another assay: not listed separately
As to the kind of experiment: Cell cycle arrest in H1299 cells by accumulation at G2/M phase by FACS assay. Type of assay: functional, cell-based. Conditions: Homo sapiens, NCI-H1299.
With `N#Cc1ncc2nc1OC/C=C\COc1cc(NCCO)c(Cl)cc1NC(=O)N2`, the negative-log EC50 (pEC50) is under 5.00.
With `N#Cc1ncc2nc1OCCCCOc1cc(N)c(Cl)cc1NC(=O)N2`, the pEC50 is 5.59.
In turn, `N#Cc1ncc2nc1OCCCCOc1cc(OCCO)c(Cl)cc1NC(=O)N2` gave a pEC50 of under 5.00.
Compound `N#Cc1ncc2nc1OCCCCOc1cc(OCCCN3CCOCC3)c(Cl)cc1NC(=O)N2` gave a pEC50 of under 5.00.
In turn, `N#Cc1ncc2nc1OC/C=C\COc1cc(NC(=O)OCCN3CCOCC3)c(Cl)cc1NC(=O)N2` had a pEC50 of under 5.00.
The compound `CCN(CC)c1cc2c(cc1Cl)NC(=O)Nc1cnc(C#N)c(n1)OCCCCO2` showed a pEC50 of under 5.00.
`N#Cc1ncc2nc1OCCCCOc1cc(OCCCO)c(Cl)cc1NC(=O)N2` showed a pEC50 of under 5.00.
Same read-out and setting: as for `CN(C)c1cc2c(cc1Cl)NC(=O)Nc1cnc(C#N)c(n1)OC/C=C\CO2`, the figure is under 5.00.
As for `CNc1cc2c(cc1Cl)NC(=O)Nc1cnc(C#N)c(n1)OCCCCO2`, the pEC50 was under 5.00.
Turning to `N#Cc1ncc2nc1OC/C=C\COc1cc(O)c(Cl)cc1NC(=O)N2`, the pEC50 is under 5.00.
Still for that read-out and setting: in the case of `N#Cc1ncc2nc1OC/C=C\COc1cc(NC(=O)c3ccncc3)c(Cl)cc1NC(=O)N2` it was under 5.00.

Still in this assay, the particulars now being: Homo sapiens; NCI-H1299.
As to `COCCCOc1cc2c(cc1Cl)NC(=O)Nc1cnc(C#N)c(n1)OCCCCO2`, the result was inactive.
On to `N#Cc1ncc2nc1OC/C=C\COc1cc(OCCCO)c(Cl)cc1NC(=O)N2`, for which the result was inactive.
As to `N#Cc1ncc2nc1OCCCCOc1cc(P(=O)(O)O)c(Cl)cc1NC(=O)N2`, the result was inactive.
For the compound `N#Cc1ncc2nc1OC/C=C\COc1cc(N3CCOC3=O)c(Cl)cc1NC(=O)N2`, the outcome was inactive.
As to `N#Cc1ncc2nc1OC/C=C\COc1cc(N(CCO)CCO)c(Cl)cc1NC(=O)N2`, the outcome was inactive.
Consider `N#Cc1ncc2nc1OCCCCOc1cc(NC(=O)c3ccnc(Cl)c3)c(Cl)cc1NC(=O)N2`, for which the result was inactive.

The target of the next assay is T1, Serine/threonine-protein kinase Chk1 (Homo sapiens, UniProt O14757).
T1 sequence (O14757 whole entry): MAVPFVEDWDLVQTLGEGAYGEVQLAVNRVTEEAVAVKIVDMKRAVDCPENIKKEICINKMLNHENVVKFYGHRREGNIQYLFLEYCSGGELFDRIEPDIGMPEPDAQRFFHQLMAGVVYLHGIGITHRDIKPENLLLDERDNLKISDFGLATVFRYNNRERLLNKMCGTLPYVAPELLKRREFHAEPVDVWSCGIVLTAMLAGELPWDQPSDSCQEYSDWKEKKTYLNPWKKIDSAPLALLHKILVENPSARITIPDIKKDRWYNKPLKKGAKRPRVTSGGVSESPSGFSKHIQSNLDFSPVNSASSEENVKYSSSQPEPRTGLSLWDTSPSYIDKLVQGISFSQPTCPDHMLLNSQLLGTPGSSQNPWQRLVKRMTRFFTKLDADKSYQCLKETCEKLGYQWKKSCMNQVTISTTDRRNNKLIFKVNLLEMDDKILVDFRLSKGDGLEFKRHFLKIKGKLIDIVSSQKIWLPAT
As to the kind of experiment: Inhibition of Chk1.
Details: not given
In general, pIC50 refers to −log10 of the IC50, conventionally taken in molar units. The compound `N#Cc1ncc2nc1OC/C=C\COc1cc(NCCO)c(Cl)cc1NC(=O)N2` had a pIC50 of 8.70.
On the same count and under the same terms, in the case of `COCCCOc1cc2c(cc1Cl)NC(=O)Nc1cnc(C#N)c(n1)OCCCCO2` it was 8.52; in that of `N#Cc1ncc2nc1OC/C=C\COc1cc(OCCCO)c(Cl)cc1NC(=O)N2`, 8.70; in that of `N#Cc1ncc2nc1OCCCCOc1cc(N)c(Cl)cc1NC(=O)N2`, 9.00.
For the compound `N#Cc1ncc2nc1OCCCCOc1cc(P(=O)(O)O)c(Cl)cc1NC(=O)N2`, the pIC50 was 8.10.
In the case of `N#Cc1ncc2nc1OCCCCOc1cc(OCCO)c(Cl)cc1NC(=O)N2`, the pIC50 was 8.10.
The same measure, in the same setting: in the case of `N#Cc1ncc2nc1OCCCCOc1cc(OCCCN3CCOCC3)c(Cl)cc1NC(=O)N2` it was 9.00.
For `N#Cc1ncc2nc1OC/C=C\COc1cc(NC(=O)OCCN3CCOCC3)c(Cl)cc1NC(=O)N2`, the pIC50 was 8.52. This pIC50 is 0.48 log units lower than that of the compound before.
Turning to `CCN(CC)c1cc2c(cc1Cl)NC(=O)Nc1cnc(C#N)c(n1)OCCCCO2`, the pIC50 was 7.64.
In turn, `N#Cc1ncc2nc1OCCCCOc1cc(OCCCO)c(Cl)cc1NC(=O)N2` had a pIC50 of 9.00.
The compound `CN(C)c1cc2c(cc1Cl)NC(=O)Nc1cnc(C#N)c(n1)OC/C=C\CO2` showed a pIC50 of 8.70.
`CNc1cc2c(cc1Cl)NC(=O)Nc1cnc(C#N)c(n1)OCCCCO2`: the pIC50 is 8.70.
The compound `N#Cc1ncc2nc1OC/C=C\COc1cc(N3CCOC3=O)c(Cl)cc1NC(=O)N2` had a negative-log IC50 (pIC50) of 8.00.
Turning to `N#Cc1ncc2nc1OC/C=C\COc1cc(N(CCO)CCO)c(Cl)cc1NC(=O)N2`, the pIC50 was 9.00.
On the same count and under the same terms, as for `N#Cc1ncc2nc1OC/C=C\COc1cc(O)c(Cl)cc1NC(=O)N2`, the figure is 9.52.
In turn, `N#Cc1ncc2nc1OC/C=C\COc1cc(NC(=O)c3ccncc3)c(Cl)cc1NC(=O)N2` had a pIC50 of 8.22.
`N#Cc1ncc2nc1OCCCCOc1cc(NC(=O)c3ccnc(Cl)c3)c(Cl)cc1NC(=O)N2` showed a pIC50 of 8.40.

The subject of another assay is HeLa. As to the kind of experiment: Cytotoxicity against HeLa cells by MTS assay. The note with it: Homo sapiens. The class given is functional, cell-based.
`N#Cc1ncc2nc1OC/C=C\COc1cc(NCCO)c(Cl)cc1NC(=O)N2` showed a pEC50 of under 4.23.
The compound `COCCCOc1cc2c(cc1Cl)NC(=O)Nc1cnc(C#N)c(n1)OCCCCO2` showed a pEC50 of 4.86.
In turn, `N#Cc1ncc2nc1OC/C=C\COc1cc(OCCCO)c(Cl)cc1NC(=O)N2` gave a pEC50 of under 4.23.
Regarding `N#Cc1ncc2nc1OCCCCOc1cc(N)c(Cl)cc1NC(=O)N2`, the pEC50 was 5.47.
Consider `N#Cc1ncc2nc1OCCCCOc1cc(P(=O)(O)O)c(Cl)cc1NC(=O)N2`, for which the pEC50 was 4.76.
As to `N#Cc1ncc2nc1OCCCCOc1cc(OCCO)c(Cl)cc1NC(=O)N2`, the pEC50 was under 4.23.
Still for that read-out and setting: in the case of `N#Cc1ncc2nc1OCCCCOc1cc(OCCCN3CCOCC3)c(Cl)cc1NC(=O)N2` it was 5.30; in that of `N#Cc1ncc2nc1OC/C=C\COc1cc(NC(=O)OCCN3CCOCC3)c(Cl)cc1NC(=O)N2`, under 4.23.
On the same count and under the same terms, in the case of `CCN(CC)c1cc2c(cc1Cl)NC(=O)Nc1cnc(C#N)c(n1)OCCCCO2` it was under 4.23.
`N#Cc1ncc2nc1OCCCCOc1cc(OCCCO)c(Cl)cc1NC(=O)N2` had a pEC50 of under 4.23.
The compound `CN(C)c1cc2c(cc1Cl)NC(=O)Nc1cnc(C#N)c(n1)OC/C=C\CO2` had a pEC50 of 4.73.
Same read-out and setting: as for `CNc1cc2c(cc1Cl)NC(=O)Nc1cnc(C#N)c(n1)OCCCCO2`, the figure is under 4.23.
Still for that read-out and setting: in the case of `N#Cc1ncc2nc1OC/C=C\COc1cc(N3CCOC3=O)c(Cl)cc1NC(=O)N2` it was under 4.23; in that of `N#Cc1ncc2nc1OC/C=C\COc1cc(N(CCO)CCO)c(Cl)cc1NC(=O)N2`, 4.47.
`N#Cc1ncc2nc1OC/C=C\COc1cc(O)c(Cl)cc1NC(=O)N2` had a pEC50 of 4.34.
Regarding `N#Cc1ncc2nc1OC/C=C\COc1cc(NC(=O)c3ccncc3)c(Cl)cc1NC(=O)N2`, the pEC50 is under 4.23.
The same measure, in the same setting: in the case of `N#Cc1ncc2nc1OCCCCOc1cc(NC(=O)c3ccnc(Cl)c3)c(Cl)cc1NC(=O)N2` it was under 4.23.
